# Reference: publication PMC3040319 (Pharmaceutical Research, 2010)
# Tests used:
# human OCT1 = biological target: T1, human OCT1 (Homo sapiens, UniProt O15245); test: Cellular accumulation of platinum in HEK-hOCT1 cells; format: in vitro ADME; conditions: 10 μM, 1 h
# T1 sequence (O15245 1-554): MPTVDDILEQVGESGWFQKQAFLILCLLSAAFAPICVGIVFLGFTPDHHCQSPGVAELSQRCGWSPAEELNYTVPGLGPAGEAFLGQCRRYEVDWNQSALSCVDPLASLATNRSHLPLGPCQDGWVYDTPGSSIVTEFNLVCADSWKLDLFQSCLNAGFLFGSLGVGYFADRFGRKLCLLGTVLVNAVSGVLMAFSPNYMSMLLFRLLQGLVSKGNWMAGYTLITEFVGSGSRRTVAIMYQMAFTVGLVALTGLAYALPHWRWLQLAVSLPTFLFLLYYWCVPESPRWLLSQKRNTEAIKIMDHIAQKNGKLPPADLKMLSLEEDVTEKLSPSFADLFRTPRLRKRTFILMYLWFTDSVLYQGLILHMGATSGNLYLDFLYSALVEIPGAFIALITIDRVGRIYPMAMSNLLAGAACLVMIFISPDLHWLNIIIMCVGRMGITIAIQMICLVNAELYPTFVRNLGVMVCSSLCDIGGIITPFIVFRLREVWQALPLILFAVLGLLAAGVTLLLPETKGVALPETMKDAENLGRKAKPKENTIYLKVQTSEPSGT
# In short: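 HEK293 cells stably carrying full-length mouse Oct1 cDNA in pcDNA5/FRT, selected with hygromycin B; the human OCT1 line's construct is not described. Cells grown in DMEM H21 with 10% FBS at 37°C, 5% CO2. Exposed to 10 μM test compound in serum-free medium for 1 h, then washed 3× with ice-cold PBS. Digested in 70% nitric acid at 65°C for ≥2.5 h. Pt measured by ICP-MS, normalised to BCA protein.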
# Kim-1 = test: Renal Kim-1 mRNA by qRT-PCR in the CDPCP toxicity study; format: in vivo, mouse; conditions: i.v. once weekly for 3 weeks
# In short: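 Same weekly ×3 tail-vein regimen with saline controls; kidneys were harvested 24 h after the last dose. Kidney RNA was extracted with Trizol and DNase I-treated, then reverse-transcribed. Taqman qRT-PCR for Kim-1 used GAPDH as internal control: 95°C 20 s, then 40 cycles of 95°C 3 s and 60°C 30 s. Results expressed as fold over saline.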
structure (smiles),measurement,setting,value
"[NH3+][Pt-2]([NH3+])([Cl])[n+]1ccccc1 (stereo not drawn) [CDPCP, cis-diammine(pyridine)chloroplatinum(II)]",uptake of platinum,human OCT1,852 ± 135 pmol/mg protein/hr
same,"renal mRNA levels of Kim-1, fold over saline control",Kim-1; Oct1+/+ mice,19.3 fold
same,"renal mRNA levels of Kim-1, fold over saline control",Kim-1; Oct1-/- mice,117 fold
